In ChEMBL document CHEMBL4699639, “Discovery of Novel 2-Aniline-1,4-naphthoquinones as Potential New Drug Treatment for Leber's Hereditary Optic Neuropathy (LHON)” (J Med Chem, 2020):
pEC50, pIC50: −log10 of the molar value. Active and inactive are the calls of the source. The rule behind the calls is not given here.

Assays:
[1] = Cytotoxicity against human HepG2 cells assessed as cell viability at 25 uM incubated for 24 hrs by Celltiter-blue assay relative to control; assay type: cell-based; conditions: read-out: Activity
Summary of the method: (§1)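 HepG2 or SH-SY5Y seeded 10×10^3 per well the day before in 1 g/L glucose medium with 2% FBS. Medium replaced with fresh 2% FBS, 1 g/L glucose medium containing compound (25 µM) for 24 h at 37 °C. CellTiter-Blue added for 4 h, fluorescence read at 560/590 nm. Viability given as % of vehicle/untreated cells. Mean ± SEM of ≥3 independent runs.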

[2] = Suppression of rotenone-induced ATP depletion in human HepG2 cells assessed as rescue of ATP level incubated for 2 hrs by Celltiter-Glo assay relative to control; assay type: functional; design: concentration or dose not given beside the values
Summary of the method: (§2)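 HepG2 cells seeded 10×10^3 per well in 1 g/L glucose, 2% FBS medium the day before. Switched to glucose- and FBS-free medium containing 10 µM rotenone, with compound added at the same time, 2 h at 37 °C. ATP read by CellTiter-Glo luminescence, normalized to DMSO cells without rotenone. Mean ± SEM of ≥3 independent runs. Complex III inhibitors, where used, at 50 nM.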

SH-SY5Y [3] = assay: Cytotoxicity against human SH-SY5Y cells assessed as reduction in cell viability at 25 uM incubated for 24 hrs by Celltiter-blue assay; assay type: cell-based; summary of the method: as §1
[4] = (§3) Suppression of rotenone-induced ATP depletion in human HepG2 cells assessed as rescue of ATP level at 5 uM incubated for 2 hrs by Celltiter-Glo assay relative to control; assay type: functional; summary of the method: as §2
HepG2 [5] = assay: Suppression of rotenone-induced ATP depletion in human HepG2 cells assessed as increase in rescue of ATP level at 1 uM incubated for 2 hrs by Celltiter-Glo assay; assay type: functional, cell-based; summary of the method: as §2
[6] = target: NAD(P)H dehydrogenase [quinone] 1 (Homo sapiens) (UniProt P15559); assay: Substrate activity at NQO1 in human HepG2 cells assessed as reduction in cell viability by WST-1 assay; assay type: cell-based
[7] = Cytotoxicity against […] assessed as reduction in cell viability by WST-1 assay; assay type: cell-based; conditions: r28
[8] = target: NAD(P)H dehydrogenase [quinone] 1 (Homo sapiens) (UniProt P15559); assay: Substrate activity at NQO1 in human HepG2 cells assessed as reduction in cell viability in presence of NQO1 inhibitor dicoumarol by WST-1 assay; assay type: cell-based
HepG2 [9] = assay: Cytotoxicity against human HepG2 cells assessed as cell reduction in cell viability at 25 uM incubated for 24 hrs by Celltiter-blue assay; assay type: cell-based; conditions: hepg2, 24 h; summary of the method: as §1
SH-SY5Y [10] = assay: Cytotoxicity against human SH-SY5Y cells assessed as reduction in cell viability by WST-1 assay; assay type: cell-based
[11] = target: NAD(P)H dehydrogenase [quinone] 1 (Homo sapiens) (UniProt P15559); assay: Substrate activity at recombinant NQO1 (unknown origin) assessed as reduction in NADH level at 20 uM measured for 6 mins by microplate reader analysis
HepG2 [12] = assay: as §3; assay type: functional; summary of the method: as §2
SH-SY5Y [13] = assay: Cytotoxicity against human SH-SY5Y cells assessed as reduction in cell viability incubated for 24 hrs by Celltiter-blue assay; assay type: cell-based
[14] = Suppression of rotenone-induced ATP depletion in human HepG2 cells incubated for 2 hrs by Celltiter-Glo assay; assay type: functional, cell-based; conditions: HepG2, 2 h; summary of the method: as §2
HepG2 [15] = assay: Suppression of rotenone-induced ATP depletion in human HepG2 cells assessed as rescue of ATP level at 5 uM incubated for 2 hrs in presence of complex III inhibitor antimycin by Celltiter-Glo assay; assay type: functional, cell-based; summary of the method: as §2
HepG2 [16] = assay: Suppression of rotenone-induced ATP depletion in human HepG2 cells assessed as rescue of ATP level at 5 uM incubated for 2 hrs in presence of NQO1 inhibitor dicoumarol by Celltiter-Glo assay; assay type: functional, cell-based
HepG2 [17] = assay: Suppression of rotenone-induced ATP depletion in human HepG2 cells assessed as rescue of ATP level at 5 uM incubated for 2 hrs in presence of complex III inhibitor myxothiazol by Celltiter-Glo assay; assay type: functional, cell-based; summary of the method: as §2
HepG2 [18] = assay: Cytotoxicity against human HepG2 cells assessed as reduction in cell viability incubated for 24 hrs by Celltiter-blue assay; assay type: cell-based; conditions: HepG2, 24 h
HepG2 [19] = assay: Suppression of rotenone-induced ATP depletion in human HepG2 cells assessed as increase in rescue of ATP level at 0.1 to 1 uM incubated for 2 hrs by Celltiter-Glo assay; assay type: functional, cell-based; conditions: dose microM 0.1-1, time 2.0 hrs; summary of the method: as §2
HepG2 [20] = assay: Suppression of rotenone-induced ATP depletion in human HepG2 cells assessed as rescue of ATP level at 5 uM incubated for 2 hrs in presence of NQO1 irreversible inhibitor ES936 by Celltiter-Glo assay; assay type: functional, cell-based
[21] = Cytoprotection against rotenone-induced C57BL/6J mouse retinal ganglion cells loss assessed as cell survival at 10 uM incubated for 24 hrs by Hoechst 33342 staining based counting method (reference value: 41%); assay type: functional; conditions: RGC, read-out: Activity
Summary of the method: (§4)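 Retinal explants from 6–8 month old female wild-type C57BL/6J mice, enucleated eyes placed in ice-cold HBSS. Explants incubated 24 h ex vivo in pre-warmed Neurobasal A with compounds in 0.1% DMSO, alone for toxicity or with 100 µM rotenone for activity. Hoechst 33342-stained nuclei (and anti-RBPMS-positive RGCs) counted in the central retina ganglion cell layer. Mean ± SEM, 1-way ANOVA with Tukey.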

[22] = Cytotoxicity against C57BL/6J mouse RGC cells at 20 uM incubated for 24 hrs by Hoechst 33342 staining based counting method; assay type: cell-based; summary of the method: as §4

NAD(P)H dehydrogenase [quinone] 1 (Homo sapiens), sequence (P15559 whole entry): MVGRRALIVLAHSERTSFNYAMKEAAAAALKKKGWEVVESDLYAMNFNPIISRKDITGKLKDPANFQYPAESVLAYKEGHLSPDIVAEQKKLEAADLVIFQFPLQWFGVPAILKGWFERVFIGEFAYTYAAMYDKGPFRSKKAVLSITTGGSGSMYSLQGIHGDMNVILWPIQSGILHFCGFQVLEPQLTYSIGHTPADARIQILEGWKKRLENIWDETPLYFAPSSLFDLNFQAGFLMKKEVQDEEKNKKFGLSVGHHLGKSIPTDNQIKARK

Question: For `O=C1C(Cl)=C(Nc2ccc(F)c(C(F)(F)F)c2)C(=O)c2ccccc21`, which viability at 24 h, 25 µM [1] is on record?
Answer: 65.8%

Question: And the Activity [2]?
Answer: 40.3%

Question: For `CCCCNC1=C(Cl)C(=O)c2ccccc2C1=O`, which Activity (SH-SY5Y [3]) is on record?
Answer: Toxic

Question: And the Activity [4]?
Answer: 70%

Question: Which Activity (HepG2 [5]) does the source give for `O=C1C(Cl)=C(NCCc2ccccc2)C(=O)c2ccccc21` here?
Answer: Active

Question: With `COC1=C(Nc2ccccc2)C(=O)c2ccccc2C1=O` as the compound, how does the Activity (HepG2 [5]) read?
Answer: inactive

Question: And the Activity (SH-SY5Y [3])?
Answer: Non-Toxic

Question: What does the source list for `CCSC1=C(Nc2cccc(C(F)(F)F)c2)C(=O)c2ccccc2C1=O`?
Answer: Activity (HepG2 [5]): Active; Activity [6]: Active; Activity (SH-SY5Y [3]): Toxic; Activity [7]: Non-Toxic; Activity [8]: inactive; Activity (HepG2 [9]): Toxic; Activity (SH-SY5Y [10]): Non-Toxic

Question: For `O=C1C(Br)=C(NCCc2ccccn2)C(=O)c2ccccc21`, which Activity (SH-SY5Y [3]) is on record?
Answer: Toxic

Question: With `O=C1C(Cl)=C(Nc2cccc(C(F)(F)F)c2)C(=O)c2ccccc21` as the compound, how does the Activity (HepG2 [5]) read?
Answer: Active

Question: What about the Activity (SH-SY5Y [3]) of the same compound?
Answer: Toxic

Question: What about the Activity (HepG2 [9]) of the same compound?
Answer: Toxic

Question: Which results are given for `CNC1=C(Nc2ccccc2)C(=O)c2ccccc2C1=O`?
Answer: Activity [11]: inactive; Activity (SH-SY5Y [3]): Non-Toxic

Question: For `O=C1C(Nc2ccccc2)=C(Oc2ccccc2)C(=O)c2ccccc21`, which Activity (HepG2 [5]) is on record?
Answer: inactive

Question: For `O=C1C(Cl)=C(NCCC(F)(F)F)C(=O)c2ccccc21`, which Activity (HepG2 [12]) is on record?
Answer: inactive

Question: What does the source list for `COC1=C(Nc2ccc(F)c(C(F)(F)F)c2)C(=O)c2ccccc2C1=O`?
Answer: Activity (HepG2 [5]): Active; pIC50 (SH-SY5Y [13]): < 4.00; viability at 24 h, 25 µM [1]: 96.5%; pEC50 [14]: 6.34; Activity [6]: Active; Activity [11]: Active; Activity (HepG2 [15]): inactive; Activity (HepG2 [16]): inactive; Activity (HepG2 [17]): inactive; Activity (SH-SY5Y [3]): Non-Toxic; pIC50 (HepG2 [18]): < 4.00; Activity [7]: Non-Toxic; Activity [2]: 58.6%; Activity [8]: inactive; Activity (HepG2 [19]): Active; Activity (HepG2 [20]): inactive; Activity (SH-SY5Y [10]): Non-Toxic

Question: Which results are given for `COC1=C(OC)C(=O)C(CCCCCCCCCCO)=C(C)C1=O` [IDEBENONE]?
Answer: pIC50 (SH-SY5Y [13]): 4.80; viability at 10 µM [21]: 73%; Activity [22]: Toxic; viability at 24 h, 25 µM [1]: 92.8%; pEC50 [14]: 6.03; Activity (HepG2 [15]): inactive; Activity (HepG2 [17]): inactive; Activity (SH-SY5Y [3]): Toxic; pIC50 (HepG2 [18]): 4.19; Activity [2]: 44.3%; Activity (HepG2 [19]): Active; Activity [4]: 70%

Question: For `O=C1C=C(NCCc2ccccc2)C(=O)c2ccccc21`, which Activity (SH-SY5Y [3]) is on record?
Answer: Toxic

Question: Which results are given for `O=C1C(Cl)=C(Nc2cccc(O)c2)C(=O)c2ccccc21`?
Answer: Activity [6]: Active; Activity [7]: Non-Toxic; Activity [8]: inactive; Activity (SH-SY5Y [10]): Non-Toxic

Question: What does the source list for `O=C1C=C(NCc2ccccc2)C(=O)c2ccccc21`?
Answer: Activity (HepG2 [5]): Active; Activity (SH-SY5Y [3]): Toxic

Question: Which results are given for `COC1=C(Nc2cccc(C(F)(F)F)c2)C(=O)c2ccccc2C1=O`?
Answer: Activity (HepG2 [5]): Active; Activity [6]: Active; Activity (SH-SY5Y [3]): Non-Toxic; Activity [7]: Non-Toxic; Activity [8]: inactive; Activity [4]: 70%; Activity (SH-SY5Y [10]): Non-Toxic

Question: For `O=C1C(Cl)=C(NCCc2cccc(C(F)(F)F)c2)C(=O)c2ccccc21`, which Activity (HepG2 [5]) is on record?
Answer: Active

Question: With `O=C1C(Cl)=C(Nc2ccccc2)C(=O)c2ccccc21` as the compound, how does the Activity (HepG2 [5]) read?
Answer: Active

Question: With `CC1=C(Sc2ccccc2)C(=O)c2ccccc2C1=O` as the compound, how does the Activity (SH-SY5Y [3]) read?
Answer: Toxic

Question: And the Activity [4]?
Answer: 70%

Question: Which viability at 24 h, 25 µM [1] does the source give for `CNC1=C(Nc2ccc(F)c(C(F)(F)F)c2)C(=O)c2ccccc2C1=O` here?
Answer: 95.8%

Question: And the Activity [11]?
Answer: inactive

Question: And the Activity (SH-SY5Y [3])?
Answer: Non-Toxic

Question: What about the Activity [2] of the same compound?
Answer: 14.7%

Question: Which Activity (HepG2 [5]) does the source give for `CC(C)SC1=C(Nc2cccc(C(F)(F)F)c2)C(=O)c2ccccc2C1=O` here?
Answer: Active

Question: What about the Activity (SH-SY5Y [3]) of the same compound?
Answer: Toxic

Question: What about the Activity (HepG2 [9]) of the same compound?
Answer: Toxic

Question: With `CN(C)C1=C(Nc2ccccc2)C(=O)c2ccccc2C1=O` as the compound, how does the Activity (HepG2 [5]) read?
Answer: Active
